Our source for the Ki and IC50 values is ChEMBL document CHEMBL1124505, “Inhibition of aminopeptidases by peptides containing ketomethylene and hydroxyethylene amide bond replacements” (J Med Chem, 1989).

Assay [1] has as its target T1, Aminopeptidase B (Rattus norvegicus, UniProt O09175).
T1 sequence (O09175 whole entry): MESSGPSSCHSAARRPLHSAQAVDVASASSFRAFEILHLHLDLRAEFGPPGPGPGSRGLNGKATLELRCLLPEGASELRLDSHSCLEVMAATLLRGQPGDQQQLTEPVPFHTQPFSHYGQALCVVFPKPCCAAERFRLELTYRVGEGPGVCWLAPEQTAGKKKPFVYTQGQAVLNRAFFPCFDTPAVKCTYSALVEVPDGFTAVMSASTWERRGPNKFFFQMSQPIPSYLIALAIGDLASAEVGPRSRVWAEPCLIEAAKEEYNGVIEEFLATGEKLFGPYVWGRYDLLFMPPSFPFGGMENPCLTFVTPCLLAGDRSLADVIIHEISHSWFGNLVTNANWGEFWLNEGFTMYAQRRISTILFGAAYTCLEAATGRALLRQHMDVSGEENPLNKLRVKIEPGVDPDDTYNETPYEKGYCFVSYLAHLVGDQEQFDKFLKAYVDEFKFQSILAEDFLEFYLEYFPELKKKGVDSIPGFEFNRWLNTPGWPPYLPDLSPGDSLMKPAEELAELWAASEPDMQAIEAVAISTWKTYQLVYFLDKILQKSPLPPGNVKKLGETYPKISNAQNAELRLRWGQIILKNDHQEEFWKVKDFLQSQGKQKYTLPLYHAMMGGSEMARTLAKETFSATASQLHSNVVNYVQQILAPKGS
In words: Competitive inhibition of aminopeptidase B or arginyl aminopeptidase purified from rat liver; Ki value reporting the slope effect(Kis). The essentials: (§1)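 Arginyl aminopeptidase purified from rat liver. Substrate L-arginine p-nitroanilide in 0.10 M PIPES, pH 7.0, with 0.20 M NaCl and 1 mM DTT, at 25 °C. Initial velocities read as p-nitroaniline release at 405 nm (E = 9620 L/mol·cm). Slow-binding inhibitors preincubated 15 min with enzyme before substrate was added; others started by adding enzyme.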

Assay [2] deals with T1, Aminopeptidase B. In words: Non-competitive inhibition of aminopeptidase B or arginyl aminopeptidase purified from rat liver; Ki value reporting the Kid. The essentials:
as §1

Assay [3] deals with T1, Aminopeptidase B. In words: Non-competitive inhibition of aminopeptidase B or arginyl aminopeptidase purified from rat liver; Ki value reporting the intercept effect(Kii). The gist of the method:
as §1

Assay [4] has as its target T1, Aminopeptidase B. In words: Non-competitive inhibition of aminopeptidase B or arginyl aminopeptidase purified from rat liver; Ki value reporting the slope effect(Kis). The gist of the method: as §1
Assay [5] deals with T1, Aminopeptidase B. In words: (§2) Inhibition of aminopeptidase B or arginyl aminopeptidase purified from rat liver. The class given is tissue-based. The essentials: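 Initial rates taken as p-nitroaniline release at 405 nm. Slow-binding inhibitors were preincubated with enzyme 15 min before substrate was added; others were started with enzyme.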
A further assay addresses Pancreatic elastase (Sus scrofa, UniProt P08419+P00772). In words: Inhibition of porcine pancreatic elastase. Type of assay: protein assay.
Assay [6] concerns the target T1, Aminopeptidase B. The description is as §2. The gist of the method:
as §1

The target of a further assay is T2, Renin (Homo sapiens, UniProt P00797).
T2 sequence (P00797 whole entry): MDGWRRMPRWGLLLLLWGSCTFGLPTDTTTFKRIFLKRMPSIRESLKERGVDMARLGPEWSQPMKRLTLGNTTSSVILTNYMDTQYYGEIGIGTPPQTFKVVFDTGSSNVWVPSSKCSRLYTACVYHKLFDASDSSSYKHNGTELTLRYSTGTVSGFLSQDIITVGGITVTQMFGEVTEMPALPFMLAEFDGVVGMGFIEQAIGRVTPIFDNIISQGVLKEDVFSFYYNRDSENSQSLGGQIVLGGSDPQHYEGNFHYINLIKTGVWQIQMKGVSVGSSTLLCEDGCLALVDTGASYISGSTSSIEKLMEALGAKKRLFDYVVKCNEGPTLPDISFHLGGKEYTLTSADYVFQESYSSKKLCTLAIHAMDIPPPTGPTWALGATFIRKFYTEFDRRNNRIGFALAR
In words: Inhibition of enzyme renin.

For assay [7], the target named is T1, Aminopeptidase B. In words: Competitive inhibition of aminopeptidase B or arginyl aminopeptidase purified from rat liver. The essentials: as §1

The term Ki denotes a dissociation constant, usually derived from enzyme kinetics or from competition with a known ligand. Take `CC(C)C[C@H](N)C(=O)CC(Cc1ccccc1)C(=O)O` (stereo partly specified): the affinity at Aminopeptidase B [1] corresponds to a Ki of 0.17 µM. Still for that read-out and setting: to `CC(C)C[C@@H](N)C(=O)CC(Cc1ccccc1)C(=O)O` (stereo partly specified) belongs 0.77 µM. In the case of `CC(CC(=O)[C@@H](N)CCCCN)C(=O)NC(Cc1ccccc1)C(=O)O` (stereo partly specified), the values for the Ki at Aminopeptidase B [2], on Aminopeptidase B [3] and at Aminopeptidase B [4] were 2.8 µM, 2 µM and 8.8 µM, respectively.

As for `NC(N)=NCCC[C@H](N)C(=O)C[C@@H](Cc1ccccc1)C(=O)O`, on Aminopeptidase B [5], the Ki was determined as 0.0025 µM. On Pancreatic elastase, `COC(=O)CCC(=O)C(C)NC(=O)c1ccccc1` (stereo unspecified) came in with a Ki of 4200 µM. The IC50 is the concentration at which inhibition is half-maximal. As for `CC(C)CCNC(=O)C(NC(=O)C(Cc1ccccc1)CC(O)C(N)CC(C)C)C(C)C` (stereo unspecified), the IC50 against Aminopeptidase B [6] is greater than 600 µM. `NCCCC[C@H](N)C(=O)CC(Cc1ccccc1)C(=O)O` (stereo partly specified): at Aminopeptidase B [1], the Ki amounted to 0.004 µM. In turn, `CC(C)C[C@H](NC(=O)[C@@H](O)[C@H](N)Cc1ccccc1)C(=O)O` [UBENIMEX] yielded a Ki at Aminopeptidase B [5] of 0.014 µM. This lies in the double-digit nanomolar range. On Aminopeptidase B [1], `CC(CC(=O)[C@@H](N)CCCCN)C(=O)O` (stereo partly specified) yielded an inhibition constant Ki of 2 µM. In turn, `N=C(N)NCCC[C@H](N)C(=O)C[C@@H](Cc1ccc(O)cc1)C(=O)O` came in with a Ki at Aminopeptidase B [5] of 0.00084 µM.

`CC(C)C[C@H](CN[C@H](CC(C)C)C(=O)N[C@H](C(=O)N[C@@H](Cc1ccc(O)cc1)C(=O)O)C(C)C)NC(=O)C(Cc1c[nH]cn1)NC(=O)[C@H](Cc1ccccc1)NC(=O)[C@@H]1CCCN1C(=O)C(N)Cc1c[nH]cn1` (stereo in doubt): the Ki on Renin came out at 1 µM. That is a single-digit micromolar value.

`CC(C)CC(N)C(=O)CC(C)C(=O)O` (stereo unspecified): the Ki at Aminopeptidase B [1] worked out at 130 µM. Turning to `CC(C)CCNC(=O)[C@@H](NC(=O)[C@H](C)CC(=O)[C@@H](N)CC(C)C)C(C)C`, the IC50 on Aminopeptidase B [7] was greater than 400 µM.

For the compound `CC(C)CCNC(=O)[C@@H](NC(=O)[C@H](CC(=O)[C@@H](N)CC(C)C)Cc1ccccc1)C(C)C`, on Aminopeptidase B [1], affinity was put at a Ki of 36 µM.
